Assay outcomes as filed in PubChem.
The full list was thinned out, with hits kept by preference.
UPR CHOP act: activators of apoptotic CHOP UPR arm, primary screen, cell-based, CHO-CHOP luciferase reporter, luminescence, uHTS. AID 449763, 2010. activation, % at 10 µM. UPR activation; percent of tunicamycin response over DMSO baseline. hit rate 0.34% among 330,000;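 active means at 10 µM dose, activation of 40% or more, normalized to positive control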;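 further: 100% = tunicamycin at 10 µg/mL and 0% = DMSO alone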
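System: CHO-CHOP luciferase reporter cell line | Buffer or medium: F12 medium containing 10% fetal bovine serum | Doses: One dose, 10 µM in 0.5% DMSO | Times: 6 h compound exposure at 37 °C after overnight seeding | Signal: Luciferase luminescence | Read-out: % activation vs tunicamycin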
CHOP inhibitor: inhibitors of CHOP promoter induction, primary screen, cell-based, unfolded protein response, luciferase reporter; CHO-K1 CHOP-promoter luciferase, tunicamycin-induced, 15-18 h; hit rate 3.8% among 220,000; inhibition, % at 10 µM;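 active means compounds that reduced the stress-induced luciferase reporter signal by more than about 70% of percent inhibition, limit read from the data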;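 further: 0% = tunicamycin plus vehicle and 100% = wells without tunicamycin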
GAA850 FXN act: FXN promoter activators, primary screen, cell-based, luciferase luminescence, HEK293 lucGAA850; HEK293 lucGAA850 FXN promoter luciferase reporter, 24 h; percent of 10 µM SAHA response; hit rate 0.56% among 360,000; activation, % at 6 µM; AID 540364, 2011;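 active means activation above the average of all compounds screened plus 3 SD, cutoff fixed separately per campaign, cut at about 7.5% in these data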;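 further: 0% = DMSO wells and 100% = 10 µM SAHA wells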
UPR XBP1 act: activators of adaptive XBP1 UPR arm, primary screen, cell-based, CHO-XBP1 luciferase reporter, luminescence, uHTS | IRE1-XBP1 UPR activation; percent of tunicamycin response, DMSO as zero | activation, % at 20 µM | hit rate 0.33% among 330,000;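 active means versus positive control, 20 µM dose yields 30% or more activation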;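 further: 100% = tunicamycin at 10 µg/mL and 0% = DMSO only wells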
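Assay system: CHO-XBP1 luciferase reporter cells; Schedule: 6 h treatment, 37 °C; Detection: glow luminescence from Steady-Glo reagent; Benchmarks: high control tunicamycin 10 µg/mL final, low control DMSO vehicle only.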
Numbers without * were called inactive; . = no result shown.

SMILES | UPR CHOP act | CHOP inhibitor | GAA850 FXN act | UPR XBP1 act
Cc1ccc(C(=O)c2sc3c(c2N)c(=O)[nH]c(=O)n3CCc2ccccc2)cc1 | 1 | -10 | 4 | -1
CCOc1cc(/C=N\NC(=O)Cn2nc([N+](=O)[O-])cc2C)ccc1OCc1cccc2ccccc12 | 4 | 88* | 1 | 4
CC(C)CCNC(=O)NC(=O)CSc1nnc(-c2ccccc2Br)o1 | -1 | 87* | -1 | -2
CC(N)c1csc(Nc2nncc3ccccc23)n1 (centres undefined) | . | . | 3 | .
CCc1ccc(S(=O)(=O)ON2C(=O)c3ccccc3C2=O)cc1 | 1 | 95* | -1 | -5
Cc1ccc(NC(=O)c2c(C(F)(F)F)nn(C)c2SCc2cccc(C(F)(F)F)c2)cc1C | 7 | 59 | -1 | 4
CC(NS(=O)(=O)/C=C/c1ccccc1)C(=O)O (centres undefined) | 2 | 86* | 0 | 0
C/C(=N/NC(=O)CNc1ccc(Cl)cc1C)c1ccc(C)cc1 | -2 | 87* | 2 | 1
COc1ccc2c(c1)C(=NO)c1cc(OC)ccc1-2 | 0 | 72* | 1 | 1
CCOC(=O)c1c(C)nc2ccc(Cl)cc2c1-c1ccccc1 | 0 | 82* | 2 | -5
Oc1cccc(/C=C/c2ccc3cccc(O)c3n2)c1 | 1 | . | 4 | 7
CCc1cc2cc3c(cc2nc1SCC(=O)Nc1cc(C)on1)OCO3 | 10 | 95* | 0 | 15
O=C(COC(=O)/C=C/c1cccc(F)c1)NCc1ccc2c(c1)OCO2 | . | . | -3 | .
COCCCNC(=O)c1csc([C@H]2C[C@H](O)[C@@H](CO)O2)n1 | . | . | 0 | .
O=c1c2ccc(Cl)cc2nc(-c2cccc(C(F)(F)F)c2)n1O | 20 | 74* | -1 | 5
O=C(Cn1c2ccc(F)cc2c2nc3n(c(=O)c21)CCS3)Nc1ccccc1C(F)(F)F | 0 | 78* | 0 | -1
O=C(N/N=C/C1=C(N2CCOCC2)C(=C\c2ccccc2)/CC1)Nc1ccccc1 | 28 | 82* | 1 | 17
CCCS(=O)(=O)NC(=O)C1(C)CCN(C(=O)c2c(-c3ccccc3)noc2C)C1 (centres undefined) | . | . | 0 | .
O=C(CSCc1ccc(Cl)cc1)N/N=C/c1ccc(Cl)cc1Cl | 0 | 91* | 0 | 0
COc1cc(C(=O)NCCC(C)C)ccc1OCc1ccc(Cl)cc1Cl | 1 | 56 | 0 | -3
CC(C)CC(NC(=O)C(CC(C)C)NC(=O)C(Cc1ccc(OCc2ccccc2)cc1)NC(=O)OC(C)(C)C)C(N)=O (centres undefined) | 0 | 94* | 1 | -2
COc1ccc(-n2c(Cc3cccn3C)nnc2SCC(=O)Nc2ccc(Cl)cc2)cc1 | 0 | 71* | -4 | 0
CCOc1ccc(-n2c(=O)c3c4c(sc3n(CC(=O)NCc3ccco3)c2=O)CCC4)cc1 | -1 | 70* | -1 | 1
O=[N+]([O-])c1ccc(Oc2ccc(S(=O)(=O)Nc3ccccc3)cc2)cc1 | -2 | 71* | -3 | -1
O=C(Nc1ccc(S(=O)(=O)NC2CCCCC2)cc1)c1ccc(Br)o1 | 0 | 83* | 5 | -4
SMILES | UPR CHOP act | CHOP inhibitor | GAA850 FXN act | UPR XBP1 act
CCOC(=O)N1CCN(S(=O)(=O)c2ccc(C(=O)Nc3nc4ccc(F)cc4s3)cc2)CC1 | 6 | 84* | -1 | 26
Cc1ccc(C)c(C(O)c2ncc(-c3ccccc3)[nH]2)c1 (centres undefined) | . | . | 0 | .
CCOC(=O)Cn1c(=NC(=O)CN2C(=O)CCC2=O)sc2cc(S(N)(=O)=O)ccc21 | 1 | -1 | 1 | 0
CC1(C(=O)N2CCCCC2)CCN1C(=O)c1ccccc1CCc1ccccc1 (centres undefined) | . | . | -1 | .
Cc1ccc(SCC(=O)OCC(=O)NCCCc2ccccc2)cc1 | 1 | . | 1 | 1
COc1cccc(CN(Cc2ccco2)C(c2ccc(F)cc2)c2nnnn2C(C)(C)C)c1 (centres undefined) | -1 | 48 | 1 | -2
O=C(NCCN1C(=O)S/C(=C\c2ccc(Cl)c(Cl)c2)C1=O)c1ccc2c(c1)C(=O)N(Cc1ccncc1)C2=O | 7 | 88* | 0 | 3
CC1=C(OC(=O)c2ccccc2)C(C)(C)C(c2ccc(Br)cc2)OC1=O (centres undefined) | 0 | 91* | 4 | -4
O=C(CSc1nc(N2CCCCC2)nc(N2CCCCC2)n1)Nc1nccs1 | -2 | 77* | 2 | 0
CC(=O)Nc1ccc(-c2ccnc3c2CC(C)(C(=O)Nc2ccc(F)c(Cl)c2)O3)cc1 (centres undefined) | . | . | -4 | .
